Measured values collected from several papers.
Lines come from different studies, so protocols differ.
Target: Serine/threonine-protein kinase RIO2 (RIOK2, Homo sapiens, UniProt Q9BVS4)

Compound | read-out | technique | concentration | remaining binding
C[C@@H]1CN(c2ccc3ncc(-c4ccc5[nH]nc(C6CC6)c5c4)n3n2)C[C@H](C)O1 | binding | competition with immobilised ligand | 0.5 µM | 23%
O=C(Nc1ccc(Oc2ccc(F)cc2)cc1)N1CCc2ncccc2[C@H]1c1ccc(F)cc1 | cell-free assay | competition with immobilised ligand | 1 µM | 94%
Nc1ncc2c(n1)-c1c([nH]c3ccc(C#CC4CC4)cc13)CCCC2 | binding | competition with immobilised ligand | 1 µM | 77%
CCN1CCN(Cc2ccc(C(=O)Nc3ccc(C)c(Oc4ccc5c(c4)CC(=O)N5)c3)cc2C(F)(F)F)CC1 | binding | competition with immobilised ligand | 1 µM | 100%
CC(C)(C)c1ccc(-c2nc(CBr)nn2-c2cccc(O)c2)cc1 | cell-free assay | competition with immobilised ligand | 10 µM | 84%
C[C@@H]1CCN(c2nccc(-c3cnn4ncccc34)n2)C1 | binding | – | 1 µM | 75%
O=C(c1ccc(Nc2ncc(Cl)c(-c3ccc(Cl)s3)n2)cc1)N1CCC(N2CCCC2)CC1 | binding | competition with immobilised ligand | 1 µM | 49%
CN(C)C(=O)Cn1cc(-c2nc([C@@](C)(c3ccc(-c4cnc(N)nc4)cc3)C3CC3)no2)cn1 | cell-free assay | competition with immobilised ligand | 1 µM | 87%
O=C(c1ccc(Nc2nccc(-c3cc4ccccc4s3)n2)cc1)N1CCC(N2CCCC2)CC1 | binding | competition with immobilised ligand | 1 µM | 46%
COc1ccnn2ncc(-c3ccnc(N(C)C)n3)c12 | binding | – | 1 µM | 63%
Cc1cnc(Nc2ccc(C(=O)N3CCC(N4CCCC4)CC3)cc2)nc1-c1cc2ccccc2s1 | binding | competition with immobilised ligand | 1 µM | 40%
COc1cnc(Nc2cccc(S(N)(=O)=O)c2)nc1N1CCN(c2ccccc2)CC1 | binding | competition with immobilised ligand | 1 µM | 83%
CCc1ccccc1C(=O)Nc1n[nH]c2c(C)c(F)c(C3C(C#N)=C(C)N(C)C(C)=C3C#N)cc12 | cell-free assay | competition with immobilised ligand | 1 µM | 93%
O=C(NCC1CCOCC1)c1n[nH]cc1NC(=O)c1c(F)cccc1F | binding | competition with immobilised ligand | 1 µM | 35%
FC(F)(F)Oc1cccc(-c2cnc3ccc(-c4ccncc4)nn23)c1 | binding | competition with immobilised ligand | 5 µM | 7.7%
CNC(=O)Nc1ccc2c(c1)[C@@]1(CC2)OC(=O)N(CC(=O)N(Cc2ccc(F)cc2)[C@@H](C)C(F)(F)F)C1=O | cell-free assay | competition with immobilised ligand | 1 µM | 83%
COc1ncc2cc3ccccc3nc2c1C#N | cell-free assay | competition with immobilised ligand | 5 µM | 91%
c1ccc(N2CCN(Cc3nc4ccccc4[nH]3)CC2)nc1 | binding | competition with immobilised ligand | 1 µM | 100%
CN(C)c1ncc(F)c(-c2cnn3ncccc23)n1 | binding | – | 1 µM | 78%
CC(C)(O)c1cncc(-c2nc3ccc(F)cc3n2C2CC2)c1 | cell-free assay | competition with immobilised ligand | 1 µM | 100%
N[C@@H]1CCN(c2nccc(-c3cnn4ncccc34)n2)C1 | binding | – | 1 µM | 37%
N#Cc1ccccc1CSc1nnc2c(n1)[nH]c1ccccc12 | binding | competition with immobilised ligand | 10 µM | 94%
CC1=C(C#N)C(c2ccc3c(c2)c(NC(=O)c2ccccc2C)nn3C)C(C#N)=C(C)N1 | cell-free assay | competition with immobilised ligand | 1 µM | 65%
CN(c1nccc(-c2cnn3ncccc23)n1)C1CC1 | binding | – | 1 µM | 99%
